Results gathered from unrelated publications.
Compare with care: the assays were run in different laboratories.
Target: Muscarinic acetylcholine receptor M3 (CHRM3, Homo sapiens, UniProt P20309)
Concentration: 10 µM

| SMILES | read-out | technique | inhibition [%] |
| --- | --- | --- | --- |
| CCN(CC)CCCC[C@H](NC(=O)[C@H](CC(C)C)NC(=O)[C@H](C)NC(=O)[C@H](Cc1ccccc1)NC(=O)c1ccc(C(C)(C)C)cc1)C(=O)N[C@@H](CO)C(=O)OC | ligand displacement | radioligand | 7 |
| COc1ccc(C(=O)NCc2cc(C(C)C)no2)cc1OC1CCN(C)CC1 | ligand displacement | radioligand | 26 |
| COCc1c(-c2cc3cc(C)cc(OC)c3s2)c2c(N)ncnn2c1CN1CCNC(=O)C1 | ligand displacement | radioligand | 0 |
| Cc1ccccc1Oc1cc(-n2c(=O)cc(C(F)(F)F)[nH]c2=O)c2ccccc2c1Cl | ligand displacement | – | -16.2 |
| CN1CC[C@@]2(C)c3cc(OC(=O)Nc4ccccc4)ccc3N(C)[C@@H]12 | ligand displacement | radioligand | 3.1 |
| CCC(=NO)C(C)=Cc1ccc(F)c(C)c1 | ligand displacement | – | -5.75 |
| c1ccc(C(NCCNC(c2ccccc2)c2ccccc2)c2ccccc2)cc1 | cell-free assay | – | 11 |
| CC(C)N1CCC[C@H]1CNC(=O)c1cn(C2CCCC2)c(=O)c2c1c1ccccc1n2C | ligand displacement | radioligand | 12 |
| C[C@H](C(=O)N[C@H]1COc2ccccc2[C@@H]1S(C)(=O)=O)c1ccc(F)cc1 | cell-free assay | – | 12 |
| Clc1ccc2c(C3CCN(CCc4c[nH]c5ccccc45)CC3)c[nH]c2c1 | ligand displacement | radioligand | 61 |
